Consider one molecule from ChEMBL document CHEMBL3351942, “Rexinoids isolated from Sophora tonkinensis with a gene expression profile distinct from the synthetic rexinoid bexarotene” (J Nat Prod, 2014).

Activity calls are given as the source filed them. No cut-off for these calls is given here.

What all share (format): cell-based
Assay [1] is described as follows: Activation of LXR in mouse C2C12 cells assessed as induction of ABCA1 mRNA expression at 10 uM after 24 hrs by quantitative RT-PCR analysis. The method, boiled down: (§1)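 C2C12 myoblasts grown in DMEM/10% FBS, differentiated at confluence in 2% horse serum, medium changed every other day for 5 days; myotubes treated 24 h with or without T0901317 (1 μM). Total RNA, DNase-treated, oligo(dT) RT from 0.5 μg, SYBR green qPCR; normalized to β-actin (delta-delta Ct), fold over vehicle; mean ± SD of four determinants, one of two experiments.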

For assay [2], the target named is T1, Retinoic acid receptor alpha (Homo sapiens) (UniProt P10276).
T1 sequence (whole entry): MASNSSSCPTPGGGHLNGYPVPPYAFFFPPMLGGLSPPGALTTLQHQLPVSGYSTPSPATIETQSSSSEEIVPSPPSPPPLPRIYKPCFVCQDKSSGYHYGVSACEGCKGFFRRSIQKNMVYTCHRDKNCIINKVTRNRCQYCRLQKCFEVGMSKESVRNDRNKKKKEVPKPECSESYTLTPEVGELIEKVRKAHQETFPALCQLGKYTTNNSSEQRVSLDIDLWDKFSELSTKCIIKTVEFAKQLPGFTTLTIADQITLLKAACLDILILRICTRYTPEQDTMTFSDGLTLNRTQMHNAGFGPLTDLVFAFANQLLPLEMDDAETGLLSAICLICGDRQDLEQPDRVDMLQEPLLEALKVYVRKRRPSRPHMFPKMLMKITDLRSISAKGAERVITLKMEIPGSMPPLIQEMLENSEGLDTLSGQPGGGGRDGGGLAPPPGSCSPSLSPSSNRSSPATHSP
As to the kind of experiment: Activation of human RAR-alpha expressed in HEK293 cells coexpressing with tk-betaRE-Luc after 24 hrs by luciferase reporter gene assay. The essentials:
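Calcium phosphate transfection of HEK293 cells with 30 ng pCMX-hRAR-α, 120 ng tk-βRE-Luc and 30 ng pCMX-β-gal plus carrier pUC18 (600 ng DNA per well). Cells were washed 8 h later and incubated with compound in 10% FBS medium. Luciferase was normalized to β-galactosidase; triplicate or quadruplicate, representative of three experiments.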

Assay [3] deals with T2, Peroxisome proliferator-activated receptor delta (Mus musculus) (UniProt P35396).
T2 sequence (whole entry): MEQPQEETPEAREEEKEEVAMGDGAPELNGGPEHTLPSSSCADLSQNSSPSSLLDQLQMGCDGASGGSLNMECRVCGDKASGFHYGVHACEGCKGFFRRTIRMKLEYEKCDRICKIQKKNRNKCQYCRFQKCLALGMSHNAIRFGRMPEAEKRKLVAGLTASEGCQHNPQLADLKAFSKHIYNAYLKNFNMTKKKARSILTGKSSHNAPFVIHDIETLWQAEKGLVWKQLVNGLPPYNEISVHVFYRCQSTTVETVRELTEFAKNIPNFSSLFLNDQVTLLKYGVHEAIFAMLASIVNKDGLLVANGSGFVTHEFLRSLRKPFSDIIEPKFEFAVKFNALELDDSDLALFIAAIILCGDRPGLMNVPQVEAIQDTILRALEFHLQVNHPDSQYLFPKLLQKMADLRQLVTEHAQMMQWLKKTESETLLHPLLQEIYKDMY
As to the kind of experiment: Activation of PPARdelta in mouse C2C12 cells assessed as induction of CPT1A mRNA expression at 10 uM after 24 hrs in presence of GW501516 by quantitative RT-PCR analysis. The method, boiled down:
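Differentiated C2C12 myotubes (2% horse serum, 5 days) exposed 24 h with or without PPARδ agonist GW501516 (1 μM). mRNA quantified by SYBR green real-time RT-PCR, normalized to β-actin by delta-delta Ct, and expressed as fold induction vs vehicle; means ± SD of four determinants from one of two independent experiments; one-way ANOVA with Bonferroni.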

Assay [4] can be described thus: Activation of LXR in mouse C2C12 cells assessed as induction of FAS mRNA expression at 10 uM after 24 hrs in presence of T0901317 by quantitative RT-PCR analysis. The method, boiled down:
as §1

Turning to `CC(C)=CCc1cc([C@@H]2CC(=O)c3ccc(O)c(CC=C(C)C)c3O2)cc2c1OC(C(C)(C)O)C2` (some centres undefined), the outcome in assay [1] and in assay [3] was Active. For the same molecule, the result in assay [2] and in assay [4] was inactive.
